# According to the RNAGym collection of RNA variant scans (doi:10.1126/science.aae0568):
# This sample holds only a part of the variants without activity.
# B1: tRNA (parent)
# chain: GUUCCGUUGGCGUAAUGGUAACGCGUCUCCCUCCUAAGGAGAAGACUGCGGGUUCGAGUCCCGUACGGAACG
# Variants of: B1
# Assay: yeast fitness relative to wild type (ratio to wild type); higher = fitter; tRNA-Arg(CCU), competitive growth, 37 C, YPD
# In short: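 For this measurement, the tRNA-Arg(CCU) gene was varied by chemical synthesis at a 3% per-site mutation rate across 69 sites, and each variant was placed at the native genomic locus in Saccharomyces cerevisiae. The pooled strains went through a 24-hour competition in YPD at 37°C in six parallel replicates, with amplicons from start and end populations read by 100-nucleotide paired-end sequencing. Darwinian fitness relative to wild type followed from the change in each genotype's frequency. Genotypes needed ≥ 100 starting reads, and estimates < 0.5 were set to 0.5.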
row,Variant,yeast fitness
1,C24U C49U U59G G67U,≤ 0.5
2,C24G C30G C66U,≤ 0.5
3,G25A G41A C60G C62G A65G,≤ 0.5
4,C24G A65U G67C,≤ 0.5
5,C24U G63A,0.869
6,C24U G63C,0.771
7,C24U U28C G48A C61G,≤ 0.5
8,C24G G50C A70G,≤ 0.5
9,G25C G50C,0.627
10,C24A C29A G44A C46G G50A A65U,0.556
11,C24U C29G C31U U64A,≤ 0.5
12,C24U G56A C60A,0.594
13,C24U C31A G56C,0.544
14,G25C C31U U32A A70G,≤ 0.5
15,C24A G39A,0.66
16,G25A C66G,0.962
17,G25C C33G C61G,≤ 0.5
18,G25A C30U A36C,≤ 0.5
19,G25C A57U,0.659
20,C24U A42U G52C,0.578
21,C24U A37G A45U C55U,0.708
22,C24U G39A A65U,0.528
23,G25C C60U C61A,≤ 0.5
24,C24U U28G G48A,≤ 0.5

row,Variant,yeast fitness
1,C24U C30U A57C,≤ 0.5
2,U26A A36G A70U,0.584
3,C24U C29U C46U,0.554
4,C24G A57C C61U,≤ 0.5
5,C24U A70C,1.04
6,G25C C27U C61G,0.502
7,G25A C29U C60A,0.728
8,C24U C46A C62A A69C,0.573
9,G25A A42G G44C C49G A70U,≤ 0.5
10,C24U A37G A43G,0.516
11,C24G A36U A37C A65C,≤ 0.5
12,C24U C49G G63A A69C,≤ 0.5
13,C24G G41A,0.619
14,C24G C49U C55G G58A,0.764
15,C24G C49G G50C,≤ 0.5
16,G25A C31U U47G C55A A57G A65C A70C,≤ 0.5
17,C24U G58A C60G,0.897
18,G25C A40C C62A,0.675
19,G25C C31U C46U,0.684
20,C24U A45C G63A,0.601
21,C24U C30U,0.744
22,C24A C27U A40U A57C,0.512
23,C24U G44C,0.825
24,C24U A42C,0.994

row,Variant,yeast fitness
1,G25A G41A,0.822
2,C24U C49G G56C G58A G67A,≤ 0.5
3,C24A G44A,0.7
4,C24U G44A C60U C62A,≤ 0.5
5,C24G C34G A70C,≤ 0.5
6,C24U A45C,0.971
7,C24U G39C A70G,≤ 0.5
8,C24U U54G,0.577
9,C24U C33U C61A A69U,≤ 0.5
10,C24U U53A C55A,0.65
11,G25C G48A C60G,≤ 0.5
12,G25C U32G G41A,0.565
13,C24G G38A G44C,≤ 0.5
14,C24G C31U C34U C49U A69C,≤ 0.5
15,G25C G51A U54A,0.507
16,G25A A45G G50C,0.516
17,G25A C29G G48A A69U,≤ 0.5
18,C24G U32C A42G,0.574
19,C24G C55G C62U,≤ 0.5
20,C24A U26A C55A C66U,≤ 0.5
21,C24G U54C G67C,≤ 0.5
22,C24A U26G A43C G68C,≤ 0.5
23,C24G C29G G48A,≤ 0.5
24,U26A A40U A65C,0.662

row,Variant,yeast fitness
1,C24G C30G C62U G68C,≤ 0.5
2,C24A U64C,0.706
3,C24U U32C C46A A70U,0.65
4,C24U G41A C62A A69U,≤ 0.5
5,G25A G56A A69C,0.773
6,G25A G41A G52C,≤ 0.5
7,G25C C34U,0.558
8,C24A C30U C33A G41C A42U,≤ 0.5
9,C24G U59A,0.552
10,C24G C30U C31G G50A,≤ 0.5
11,C24U U47A G48C U54G A65C,≤ 0.5
12,G25C A43G C61U,0.623
13,C24U A36U C46G C62A A69C,≤ 0.5
14,C24G C60U G63A,≤ 0.5
15,C24G A36U A42U C49G U53A G58A C60A,≤ 0.5
16,C24G A42C C55A U59A A70U,≤ 0.5
17,G25U C60G,≤ 0.5
18,G25C A40C G68C,0.645
19,C24G G39A A70C,≤ 0.5
20,U26A A36C,≤ 0.5
21,C24A C30U A45G A57U,0.6
22,C24A C49U C55U,≤ 0.5
23,G25A U28G C33G A45C,≤ 0.5
24,G25C U35C G58C,0.558

row,Variant,yeast fitness
1,C24G U35A A40C G52A C60A C61G,≤ 0.5
2,C24U C34G U35G G38A A45C,0.646
3,C24U A42U C46A C55U C61G A69C,≤ 0.5
4,G25A C27G C61G,0.574
5,C24U C60U,0.797
6,G25A C27G C33G G39A C46U C61U A69U,≤ 0.5
7,C24G G50A C55U A69C A70U,≤ 0.5
8,G25C C30U C61G,0.526
9,C24A C34U A43U C49G C62G,≤ 0.5
10,C24U C30A A37G,0.593
11,G25A C29U A65G,0.704
12,C24U U26C G58A,1.01
13,C24G C31G G50A,0.522
14,C24G G58C G68A,≤ 0.5
15,G25C U53A A57U A65U,≤ 0.5
16,C24U G38A,0.819
17,G25A C31U G38C U54C,0.654
18,G25C C27A,0.678
19,G25C C31G C34G G41A C61U A69U,≤ 0.5
20,C24U U26G G51A,≤ 0.5
21,C24A G48A U53G G63C,≤ 0.5
22,C24A C60U C61G G67A,0.614
23,G25A C34A A36C G51C,≤ 0.5
24,C24G C27U C33U G50C C66U,≤ 0.5

row,Variant,yeast fitness
1,G25C G50A C62G,0.897
2,C24U A42U C61U,0.641
3,C24G A40G C66U,0.515
4,C24U A43U G56A,0.837
5,U26A A40C U64G,0.538
6,C24U A43C,0.786
7,G25A C30A A45G U64C,0.984
8,G25A C29A C46G G51A,≤ 0.5
9,G25C C33U C49A U53A G67A,≤ 0.5
10,C24U C34U C66U,0.58
11,G25C C27G C30G C60A,≤ 0.5
12,C24G A37C C49U,≤ 0.5
13,C24G A37G U59A C62A G67A,≤ 0.5
14,G25A A37C A69U,0.684
15,C24U G25A C30U,0.684
16,C24U A45C U47A G63A,≤ 0.5
17,C24G U35G G48C C66U,≤ 0.5
18,G25A C49A G68C,≤ 0.5
19,C24G C31U C61A,≤ 0.5
20,C24G A42G A57G,≤ 0.5
21,C24A C31U G51A C62A,≤ 0.5
22,G25C A36G G48A,0.571
23,C24A G68C,0.643
24,C24U U26G A36G A43G,≤ 0.5

row,Variant,yeast fitness
1,C24U U28C A40C G68C,≤ 0.5
2,C24U C31G C60A U64C,≤ 0.5
3,G25A U28C,0.891
4,C24G C60A,0.576
5,C24G A45C C46G C60G A69U,≤ 0.5
6,C24G C31G,0.773
7,G25A C30G C34A C49G,≤ 0.5
8,C24U C27G C55G G68A,0.526
9,G25C U53A C55U,≤ 0.5
10,C24U C27A,0.882
11,C24G A45U U54A,≤ 0.5
12,C24U C27G U32C A65U,≤ 0.5
13,C24U C33G U59C U64A,0.686
14,G25C C34U A40G U54A A65G,0.582
15,C24U G25A C30U C46A A69U,0.611
16,C24A C29U C30U,≤ 0.5
17,C24U A57C C61U,≤ 0.5
18,G25A C34G G67A,≤ 0.5
19,C24G A65C,0.648
20,C24A U26G A43C A70G,≤ 0.5
21,C24G A37G U59A G67A,0.548
22,G25A G58C A65G,1.04
23,C24G C49G G68U,≤ 0.5
